Reference: ChEMBL document CHEMBL1156459, “Discovery of a small molecule antagonist of the parathyroid hormone receptor by using an N-terminal parathyroid hormone peptide probe” (Proc Natl Acad Sci U S A, 2007)
The source made the active and inactive calls. No cut-off for these calls is given here. Square brackets hold non-standard residues; d marks the D form. Peptide text beside a SMILES is read from it. * marks the point of attachment. X1 = O=C(c1ccccc1-c1c2ccc(=O)cc-2oc2cc(O)ccc12)*; hArg = N=C(N)NCCCC[C@H](N)C(=O)O; Nle = CCCC[C@H](N)C(=O)O

Legend:
[1] = molecular target: Parathyroid hormone/parathyroid hormone-related peptide receptor (Homo sapiens) (UniProt Q03431); assay: Antagonist activity at human PTH/PTH-related peptide receptor expressed in human SaOS2 assessed as inhibition of DPC-AJ1951-induced cAMP production; format: functional, cell-based; conditions: SAOS-2
How it was run: (§1)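 Cells lifted with EDTA after culture in DMEM with 10% FBS and refeeding 12–24 h before assay. Resuspended in HBSS/5 mM Hepes/0.1% BSA/0.5 mM IBMX, pH 7.4, and stimulated with agonist peptide with or without antagonist. cAMP read by AlphaScreen.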

[2] = molecular target: C-X-C chemokine receptor type 2 (Homo sapiens) (UniProt P25025); assay: Inhibition of CXCR2 at 20 uM
Sequence of C-X-C chemokine receptor type 2 (Homo sapiens) (P25025 whole entry): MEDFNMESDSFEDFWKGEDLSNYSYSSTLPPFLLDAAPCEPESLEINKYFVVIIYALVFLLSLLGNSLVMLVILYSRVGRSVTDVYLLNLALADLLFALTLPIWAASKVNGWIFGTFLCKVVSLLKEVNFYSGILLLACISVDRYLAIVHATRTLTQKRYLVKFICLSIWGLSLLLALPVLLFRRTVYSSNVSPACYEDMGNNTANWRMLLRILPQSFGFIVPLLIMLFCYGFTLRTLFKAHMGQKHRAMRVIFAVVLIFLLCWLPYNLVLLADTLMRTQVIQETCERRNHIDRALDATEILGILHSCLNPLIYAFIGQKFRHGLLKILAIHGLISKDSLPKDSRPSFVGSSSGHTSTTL

[3] = molecular target: Parathyroid hormone/parathyroid hormone-related peptide receptor (Homo sapiens) (UniProt Q03431); assay: Antagonist activity at human PTH/PTH-related peptide receptor expressed in human CL0153 cells assessed as inhibition of DPC-AJ1951-induced cAMP production; format: functional, cell-based; how it was run: as §1
[4] = molecular target: C-C chemokine receptor type 1 (Homo sapiens) (UniProt P32246); assay: Binding affinity to CCR1 at 20 uM
[5] = molecular target: C-C chemokine receptor type 4 (Homo sapiens) (UniProt P51679); assay: Binding affinity to CCR4 at 20 uM
Sequence of C-C chemokine receptor type 4 (Homo sapiens) (P51679 whole entry): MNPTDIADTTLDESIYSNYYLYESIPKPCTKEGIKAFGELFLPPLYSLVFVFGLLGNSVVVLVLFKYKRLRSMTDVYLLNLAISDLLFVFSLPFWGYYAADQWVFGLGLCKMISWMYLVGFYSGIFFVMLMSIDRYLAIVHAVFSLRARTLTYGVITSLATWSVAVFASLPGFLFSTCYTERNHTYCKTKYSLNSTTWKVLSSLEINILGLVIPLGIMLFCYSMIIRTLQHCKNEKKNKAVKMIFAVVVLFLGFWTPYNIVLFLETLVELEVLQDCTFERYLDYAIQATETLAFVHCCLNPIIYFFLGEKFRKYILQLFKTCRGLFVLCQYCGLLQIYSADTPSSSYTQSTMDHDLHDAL

[6] = molecular target: T1, Parathyroid hormone/parathyroid hormone-related peptide receptor (Homo sapiens, UniProt Q03431); assay: Antagonist activity at PTH/PTH-related peptide receptor expressed in HKRK-B28 cells assessed as inhibition of parathyroid hormone (1 to 34)-induced cAMP production; format: functional, cell-based; how it was run: as §1
T1 sequence (Q03431 whole entry): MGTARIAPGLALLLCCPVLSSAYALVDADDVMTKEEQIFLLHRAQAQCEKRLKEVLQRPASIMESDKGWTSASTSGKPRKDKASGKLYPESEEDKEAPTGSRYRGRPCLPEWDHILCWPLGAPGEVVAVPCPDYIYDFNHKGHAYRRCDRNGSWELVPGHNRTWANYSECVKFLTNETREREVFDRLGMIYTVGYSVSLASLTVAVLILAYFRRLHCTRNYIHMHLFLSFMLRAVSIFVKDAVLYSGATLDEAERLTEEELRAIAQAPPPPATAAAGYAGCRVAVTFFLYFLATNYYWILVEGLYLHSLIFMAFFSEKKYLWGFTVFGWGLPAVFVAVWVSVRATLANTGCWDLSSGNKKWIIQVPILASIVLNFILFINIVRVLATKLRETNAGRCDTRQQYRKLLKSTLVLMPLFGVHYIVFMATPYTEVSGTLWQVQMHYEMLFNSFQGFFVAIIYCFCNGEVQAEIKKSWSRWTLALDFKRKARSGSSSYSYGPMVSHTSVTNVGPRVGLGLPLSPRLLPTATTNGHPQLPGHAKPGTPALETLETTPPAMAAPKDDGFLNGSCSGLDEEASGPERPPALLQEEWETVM

[7] = molecular target: Parathyroid hormone/parathyroid hormone-related peptide receptor (Rattus norvegicus) (UniProt P25961); assay: Antagonist activity at rat PTH/PTH-related peptide receptor expressed in rat UMR106 cells assessed as inhibition of DPC-AJ1951-induced cAMP production; format: functional, cell-based; how it was run: as §1
[8] = molecular target: D(2) dopamine receptor (Homo sapiens) (UniProt P14416); assay: Inhibition of dopamine D2 receptor at 20 uM
[9] = molecular target: 5-hydroxytryptamine receptor 2C (Homo sapiens) (UniProt P28335); assay: Inhibition of 5HT2C receptor at 20 uM
[10] = molecular target: T1, Parathyroid hormone/parathyroid hormone-related peptide receptor; assay: Displacement of [125I]DPC-AJ1951 from PTH/PTH-related peptide receptor expressed in HKRK-B28 cells; format: cell-based
How it was run: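 Whole HKRK-B28 cells plated at 30,000/well and incubated overnight at 37°C, 5% CO2. Incubated 3 h at room temperature, washed three times, bound radioactivity counted by scintillation.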

[11] = molecular target: Muscarinic acetylcholine receptor M5 (Homo sapiens) (UniProt P08912); assay: Inhibition of muscarinic M5 receptor at 20 uM
Sequence of Muscarinic acetylcholine receptor M5 (Homo sapiens) (P08912 whole entry): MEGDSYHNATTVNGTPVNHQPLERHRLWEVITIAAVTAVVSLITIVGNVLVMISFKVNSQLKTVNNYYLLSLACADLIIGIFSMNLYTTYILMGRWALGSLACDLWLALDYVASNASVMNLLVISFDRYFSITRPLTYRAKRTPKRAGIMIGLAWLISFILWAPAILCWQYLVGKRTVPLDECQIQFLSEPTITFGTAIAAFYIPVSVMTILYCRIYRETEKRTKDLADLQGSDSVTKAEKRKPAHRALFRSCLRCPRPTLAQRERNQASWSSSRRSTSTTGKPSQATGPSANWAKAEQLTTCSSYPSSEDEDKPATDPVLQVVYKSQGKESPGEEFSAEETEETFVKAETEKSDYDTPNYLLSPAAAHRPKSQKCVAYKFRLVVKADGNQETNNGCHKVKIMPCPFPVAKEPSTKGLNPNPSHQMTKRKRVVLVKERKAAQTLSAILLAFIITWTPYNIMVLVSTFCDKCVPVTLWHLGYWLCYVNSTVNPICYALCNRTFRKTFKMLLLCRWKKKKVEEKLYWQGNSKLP

[12] = molecular target: C-C chemokine receptor type 5 (Homo sapiens) (UniProt P51681); assay: Binding affinity to CCR5 at 20 uM
Sequence of C-C chemokine receptor type 5 (Homo sapiens) (P51681 whole entry, looked up): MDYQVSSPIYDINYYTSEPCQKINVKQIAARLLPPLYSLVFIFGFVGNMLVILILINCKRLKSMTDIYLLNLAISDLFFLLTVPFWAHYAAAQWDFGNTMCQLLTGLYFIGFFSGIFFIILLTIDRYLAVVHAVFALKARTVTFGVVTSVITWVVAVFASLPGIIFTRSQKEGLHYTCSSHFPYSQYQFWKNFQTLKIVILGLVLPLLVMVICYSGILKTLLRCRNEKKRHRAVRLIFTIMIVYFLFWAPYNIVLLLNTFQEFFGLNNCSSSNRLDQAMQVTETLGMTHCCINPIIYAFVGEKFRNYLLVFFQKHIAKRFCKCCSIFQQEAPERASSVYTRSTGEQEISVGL

[13] = molecular target: Alpha-2C adrenergic receptor (Homo sapiens, UniProt P18825); assay: Inhibition of adrenergic Alpha-2C receptor
[14] = molecular target: 5-hydroxytryptamine receptor 2A (Homo sapiens, UniProt P28223); assay: Inhibition of 5HT2A receptor
[15] = molecular target: Alpha-1D adrenergic receptor (Homo sapiens, UniProt P25100); assay: Inhibition of adrenergic Alpha-1D receptor
Sequence of Alpha-1D adrenergic receptor (P25100 whole entry): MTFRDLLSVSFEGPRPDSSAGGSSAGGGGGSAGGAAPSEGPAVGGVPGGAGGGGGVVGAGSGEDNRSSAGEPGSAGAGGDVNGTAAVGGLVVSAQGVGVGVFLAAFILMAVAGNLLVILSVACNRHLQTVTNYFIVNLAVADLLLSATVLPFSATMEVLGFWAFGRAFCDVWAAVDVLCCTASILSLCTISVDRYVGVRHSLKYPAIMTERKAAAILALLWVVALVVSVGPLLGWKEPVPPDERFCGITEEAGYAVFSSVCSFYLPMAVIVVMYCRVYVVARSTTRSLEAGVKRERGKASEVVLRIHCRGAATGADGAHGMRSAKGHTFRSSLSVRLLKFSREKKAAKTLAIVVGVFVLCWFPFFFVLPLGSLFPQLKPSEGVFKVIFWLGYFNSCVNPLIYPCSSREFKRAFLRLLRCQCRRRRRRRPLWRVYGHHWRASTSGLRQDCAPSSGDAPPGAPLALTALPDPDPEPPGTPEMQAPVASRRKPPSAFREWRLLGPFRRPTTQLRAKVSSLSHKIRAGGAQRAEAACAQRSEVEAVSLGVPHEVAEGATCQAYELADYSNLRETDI

[16] = molecular target: T1, Parathyroid hormone/parathyroid hormone-related peptide receptor; assay: Antagonist activity at PTH/PTH-related peptide receptor expressed in HKRK-B28 cells assessed as inhibition of DPC-AJ1951-induced cAMP production; format: functional, cell-based; how it was run: as §1
[17] = molecular target: C-C chemokine receptor type 2 (Homo sapiens) (UniProt P41597); assay: Binding affinity to CCR2 at 20 uM
Sequence of C-C chemokine receptor type 2 (Homo sapiens) (P41597 whole entry, looked up): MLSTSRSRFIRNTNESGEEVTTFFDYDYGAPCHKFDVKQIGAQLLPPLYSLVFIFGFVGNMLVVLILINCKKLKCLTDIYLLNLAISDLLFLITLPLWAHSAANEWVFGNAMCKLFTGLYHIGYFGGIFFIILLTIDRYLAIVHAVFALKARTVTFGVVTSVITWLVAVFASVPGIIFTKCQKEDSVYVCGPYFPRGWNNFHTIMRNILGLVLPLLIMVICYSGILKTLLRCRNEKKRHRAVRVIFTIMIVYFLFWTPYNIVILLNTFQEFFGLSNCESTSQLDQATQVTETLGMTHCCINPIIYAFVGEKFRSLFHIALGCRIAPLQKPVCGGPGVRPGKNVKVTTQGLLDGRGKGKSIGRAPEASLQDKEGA

[18] = molecular target: C-X-C chemokine receptor type 3 (Homo sapiens) (UniProt P49682); assay: Inhibition of CXCR3 at 20 uM
Sequence of C-X-C chemokine receptor type 3 (Homo sapiens) (P49682 whole entry): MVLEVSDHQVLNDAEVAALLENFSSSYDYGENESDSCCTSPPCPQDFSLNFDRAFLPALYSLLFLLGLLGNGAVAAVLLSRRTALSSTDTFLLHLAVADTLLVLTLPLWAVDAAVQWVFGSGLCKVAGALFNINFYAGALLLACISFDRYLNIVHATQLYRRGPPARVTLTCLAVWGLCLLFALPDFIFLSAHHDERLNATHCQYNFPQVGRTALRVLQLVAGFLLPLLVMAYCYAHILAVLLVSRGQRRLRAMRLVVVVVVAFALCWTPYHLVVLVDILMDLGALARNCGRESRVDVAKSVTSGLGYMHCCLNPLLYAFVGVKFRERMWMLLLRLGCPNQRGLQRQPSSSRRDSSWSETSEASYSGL

Substance-K receptor = Substance-K receptor (Homo sapiens, UniProt P21452); assay: Inhibition of neurokinin 2 receptor
Sequence of Substance-K receptor (P21452 whole entry): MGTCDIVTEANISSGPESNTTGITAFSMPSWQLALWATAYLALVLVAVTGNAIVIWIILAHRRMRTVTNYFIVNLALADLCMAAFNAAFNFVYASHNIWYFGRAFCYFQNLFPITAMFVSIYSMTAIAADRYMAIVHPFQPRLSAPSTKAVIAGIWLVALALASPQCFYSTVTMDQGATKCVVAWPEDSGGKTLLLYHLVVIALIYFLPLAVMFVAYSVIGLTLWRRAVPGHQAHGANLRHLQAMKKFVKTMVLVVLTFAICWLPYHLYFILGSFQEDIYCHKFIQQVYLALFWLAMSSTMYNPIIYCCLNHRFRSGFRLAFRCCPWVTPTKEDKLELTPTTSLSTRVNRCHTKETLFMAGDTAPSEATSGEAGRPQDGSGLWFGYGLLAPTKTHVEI

[19] = molecular target: Alpha-2A adrenergic receptor (Homo sapiens) (UniProt P08913); assay: Inhibition of adrenergic alpha2A receptor at 20 uM
Sequence of Alpha-2A adrenergic receptor (Homo sapiens) (P08913 whole entry): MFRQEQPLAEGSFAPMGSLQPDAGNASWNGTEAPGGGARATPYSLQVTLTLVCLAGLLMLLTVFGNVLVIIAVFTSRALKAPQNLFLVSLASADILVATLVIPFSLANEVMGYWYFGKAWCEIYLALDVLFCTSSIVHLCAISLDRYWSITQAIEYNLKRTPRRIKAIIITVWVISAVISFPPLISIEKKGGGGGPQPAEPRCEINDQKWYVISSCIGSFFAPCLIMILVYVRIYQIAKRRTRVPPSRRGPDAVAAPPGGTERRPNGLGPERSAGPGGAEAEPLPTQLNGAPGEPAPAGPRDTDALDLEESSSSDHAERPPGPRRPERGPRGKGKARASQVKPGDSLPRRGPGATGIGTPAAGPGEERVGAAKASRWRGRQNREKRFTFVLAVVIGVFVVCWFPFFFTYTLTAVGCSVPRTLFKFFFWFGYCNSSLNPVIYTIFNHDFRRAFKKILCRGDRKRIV

[20] = molecular target: C-C chemokine receptor type 3 (Homo sapiens) (UniProt P51677); assay: Binding affinity to CCR3 at 20 uM
Sequence of C-C chemokine receptor type 3 (Homo sapiens) (P51677 whole entry): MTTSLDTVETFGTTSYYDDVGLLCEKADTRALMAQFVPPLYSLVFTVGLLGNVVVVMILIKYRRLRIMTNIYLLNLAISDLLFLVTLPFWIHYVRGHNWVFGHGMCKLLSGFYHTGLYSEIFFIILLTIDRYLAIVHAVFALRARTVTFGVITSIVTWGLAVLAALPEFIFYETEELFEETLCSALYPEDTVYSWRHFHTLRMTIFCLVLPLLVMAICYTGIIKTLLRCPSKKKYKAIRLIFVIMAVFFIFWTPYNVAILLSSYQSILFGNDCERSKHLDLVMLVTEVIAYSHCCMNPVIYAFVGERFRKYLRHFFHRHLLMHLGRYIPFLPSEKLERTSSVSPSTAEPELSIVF

[21] = molecular target: Histamine H1 receptor (Homo sapiens) (UniProt P35367); assay: Inhibition of histamine H1 receptor at 20 uM
Sequence of Histamine H1 receptor (Homo sapiens) (P35367 whole entry): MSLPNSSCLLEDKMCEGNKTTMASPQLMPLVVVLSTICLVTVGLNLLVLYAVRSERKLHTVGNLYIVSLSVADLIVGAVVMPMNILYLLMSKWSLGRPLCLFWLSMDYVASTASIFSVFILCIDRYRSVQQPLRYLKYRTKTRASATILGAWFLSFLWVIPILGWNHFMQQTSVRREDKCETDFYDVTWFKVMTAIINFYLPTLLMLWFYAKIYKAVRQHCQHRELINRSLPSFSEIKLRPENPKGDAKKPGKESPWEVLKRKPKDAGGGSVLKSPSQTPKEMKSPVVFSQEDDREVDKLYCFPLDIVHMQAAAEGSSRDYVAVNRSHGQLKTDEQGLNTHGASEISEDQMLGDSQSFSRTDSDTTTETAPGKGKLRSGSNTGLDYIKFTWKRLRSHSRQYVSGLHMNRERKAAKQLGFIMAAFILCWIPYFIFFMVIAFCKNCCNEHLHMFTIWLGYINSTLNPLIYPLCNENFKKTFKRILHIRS

[22] = molecular target: Alpha-1B adrenergic receptor (Homo sapiens) (UniProt P35368); assay: Inhibition of adrenergic Alpha-1B receptor at 20 uM
[23] = molecular target: T1, Parathyroid hormone/parathyroid hormone-related peptide receptor; assay: Activity at human PTH/PTH-related peptide receptor expressed in SAOS2 cells assessed as cAMP formation; format: functional, cell-based, SAOS-2
How it was run: (§2)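 Nonconfluent cells grown at 37°C in DMEM with 10% FBS, refed 12–24 h before assay. Rinsed with warm PBS, detached with prewarmed EDTA (37°C, 5–10 min), spun at 300 × g for 5 min. Resuspended in HBSS/5 mM Hepes/0.1% BSA/0.5 mM IBMX, pH 7.4. cAMP read by AlphaScreen.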

[24] = molecular target: T1, Parathyroid hormone/parathyroid hormone-related peptide receptor; assay: Activity at human PTH/PTH-related peptide receptor expressed in HEK293 cells assessed as induction of luciferase activity by CRE-luciferase reporter assay; format: functional, cell-based
[25] = molecular target: T2, Parathyroid hormone/parathyroid hormone-related peptide receptor (Rattus norvegicus, UniProt P25961); assay: Activity at rat PTH/PTH-related peptide receptor expressed in rat UMR106 cells assessed as cAMP formation; format: functional, cell-based; how it was run: as §2
T2 sequence (P25961 whole entry): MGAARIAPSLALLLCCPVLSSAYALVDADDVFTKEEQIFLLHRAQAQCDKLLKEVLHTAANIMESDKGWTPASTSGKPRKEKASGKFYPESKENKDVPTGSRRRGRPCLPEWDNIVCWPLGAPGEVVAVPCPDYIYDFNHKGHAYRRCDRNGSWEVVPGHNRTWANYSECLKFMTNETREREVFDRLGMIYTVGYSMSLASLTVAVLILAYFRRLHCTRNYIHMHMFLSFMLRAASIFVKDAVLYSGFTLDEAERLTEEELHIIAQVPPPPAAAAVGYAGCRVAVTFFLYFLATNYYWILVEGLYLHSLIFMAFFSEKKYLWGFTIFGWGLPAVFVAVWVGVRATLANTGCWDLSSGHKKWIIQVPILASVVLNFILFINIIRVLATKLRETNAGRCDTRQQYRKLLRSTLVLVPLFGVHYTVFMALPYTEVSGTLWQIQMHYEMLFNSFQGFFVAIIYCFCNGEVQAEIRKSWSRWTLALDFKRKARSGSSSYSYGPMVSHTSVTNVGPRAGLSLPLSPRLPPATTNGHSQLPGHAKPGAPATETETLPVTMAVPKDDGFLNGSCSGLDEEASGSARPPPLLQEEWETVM

Structure (SMILES): CC[C@@H]1O[C@](/C=C/C2CC2)(C(F)(F)F)c2c(ccc(F)c2F)NC1=O
- Activity [1]: Active
- Activity [2]: inactive
- Activity [3]: Active
- Activity [4]: inactive
- Activity [5]: inactive
- IC50 [6]: 68 µM
- Activity [7]: Active
- Activity [8]: inactive
- Activity [9]: inactive
- IC50 [10]: 0.99 µM
- Activity [11]: inactive
- Activity [12]: inactive
- IC50 [13]: 10.4 µM
- IC50 [14]: 15 µM
- IC50 [15]: 13.8 µM
- IC50 [16]: 5.78 µM
- Activity [17]: inactive
- Activity [18]: inactive
- IC50 (Substance-K receptor): 28 µM
- Activity [19]: inactive
- Activity [20]: inactive
- Activity [21]: inactive
- Activity [22]: inactive

Structure (SMILES): CC[C@H](C)[C@H](NC(=O)[C@H](CCC(=O)O)NC(=O)[C@H](C)NC(=O)[C@@H](NC(=O)[C@H](C)N)C(C)C)C(=O)N[C@@H](CCC(N)=O)C(=O)N[C@@H](CC(C)C)C(=O)N[C@@H](CCSC)C(=O)N[C@@H](Cc1cnc[nH]1)C(=O)N[C@@H](CCC(N)=O)C(=O)N[C@@H](CCCCN=C(N)N)C(=O)N[C@@H](C)C(=O)N[C@@H](CCCCN)C(=O)N[C@@H](Cc1c[nH]c2ccccc12)C(N)=O (H-AVAEIQLMHQ[hArg]AKW-NH2)
- IC50 [10]: 10.5 µM
- EC50 [23]: 800 nM
- EC50 [24]: 32 nM
- EC50 [25]: 155 nM

Structure (SMILES): CC[C@H](C)[C@H](NC(=O)[C@H](CCC(=O)O)NC(=O)[C@H](C)NC(=O)[C@@H](NC(=O)[C@H](C)N)C(C)C)C(=O)N[C@@H](CCC(N)=O)C(=O)N[C@@H](CC(C)C)C(=O)N[C@@H](CCSC)C(=O)N[C@@H](Cc1cnc[nH]1)C(=O)N[C@@H](CCC(N)=O)C(=O)N[C@@H](CCCCNC(=N)N)C(=O)N[C@@H](C)C(=O)N[C@@H](CCCCN)C(=O)N[C@@H](Cc1c[nH]c2ccccc12)C(=O)N[C@@H](CCCCNC(=O)c1ccccc1-c1c2ccc(=O)cc-2oc2cc(O)ccc12)C(N)=O (H-AVAEIQLMHQ[hArg]AKWK(X1)-NH2)
- IC50 [10]: 10.1 µM
- EC50 [23]: 1000 nM
- EC50 [24]: 53 nM
- EC50 [25]: 251 nM

Structure (SMILES): CCCC[C@H](NC(=O)[C@H](CC(C)C)NC(=O)[C@H](CCC(N)=O)NC(=O)[C@@H](NC(=O)[C@H](CCC(=O)O)NC(=O)[C@H](C)NC(=O)[C@@H](NC(=O)[C@H](C)N)C(C)C)[C@@H](C)CC)C(=O)N[C@@H](Cc1cnc[nH]1)C(=O)N[C@@H](CCC(N)=O)C(=O)N[C@@H](CCCCNC(=N)N)C(=O)N[C@@H](C)C(=O)N[C@@H](CCCCN)C(=O)N[C@@H](Cc1c[nH]c2ccccc12)C(=O)N[C@@H](Cc1ccc(O)cc1)C(N)=O (H-AVAEIQL[Nle]HQ[hArg]AKWY-NH2)
- IC50 [10]: 2.19 µM
- EC50 [23]: 1460 nM
- EC50 [24]: 26 nM
- EC50 [25]: 129 nM
